Reference: ChEMBL document CHEMBL1132599, “Bisquaternary ligands of the common allosteric site of M2 acetylcholine receptors: search for the minimum essential distances between the pharmacophoric elements” (J Med Chem, 1999)

Key:
[1] = molecular target: T1, Muscarinic acetylcholine receptor M2 (Sus scrofa, UniProt P06199); assay: Allosteric potency against the dissociation of radioligand [3H]N-methylscopolamine from the porcine cardiac Muscarinic acetylcholine receptor M2
T1 sequence (P06199 whole entry): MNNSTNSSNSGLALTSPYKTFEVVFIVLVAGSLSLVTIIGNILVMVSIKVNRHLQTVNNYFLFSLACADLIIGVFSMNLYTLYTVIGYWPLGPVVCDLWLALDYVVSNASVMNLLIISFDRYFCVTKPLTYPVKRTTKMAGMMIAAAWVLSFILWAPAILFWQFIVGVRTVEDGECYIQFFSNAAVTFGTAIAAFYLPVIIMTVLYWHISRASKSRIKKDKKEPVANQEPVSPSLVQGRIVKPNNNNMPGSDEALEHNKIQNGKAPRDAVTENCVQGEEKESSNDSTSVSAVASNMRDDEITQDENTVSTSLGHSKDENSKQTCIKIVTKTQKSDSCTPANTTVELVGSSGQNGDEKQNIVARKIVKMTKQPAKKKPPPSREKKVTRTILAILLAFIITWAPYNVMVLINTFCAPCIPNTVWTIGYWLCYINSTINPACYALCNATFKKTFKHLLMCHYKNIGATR
How it was run: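 Porcine ventricular membranes: homogenized in 0.32 M sucrose, spun at 300g then 80000g, resuspended in 50 mM Tris-HCl pH 7.4. Labeled with 0.2 nM [3H]NMS for 30 min in 2.6 mM MgHPO4/45 mM Tris-HCl, pH 7.3, 37 °C. Dissociation started with 1 µM atropine plus modulator, sampled up to 2 h (some two-point, 0 and 4 min), then filtered and counted. EC50 is the concentration halving monoexponential k-1 (4–6 concentrations).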

[2] = Half life (t1/2) value of the compound.; assay type: ADME
How it was run: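 Chemical hydrolysis followed by UV spectroscopy for 24 h at 20 °C in TRIS-HCl–Mg buffer (3.6 mM MgHPO4, 50 mM TRIS, pH 7.3); half-life of the compound reported in hours.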

| Structure (SMILES) | EC50 [1] [nM] | half-life [2] [min] |
| --- | --- | --- |
| C[N+](C)(CCCC[N+](C)(C)CCCN1C(=O)c2ccccc2C1=O)CCCN1C(=O)c2ccccc2C1=O.[Br-].[Br-] | 2690 | 840 |
| O=C1c2ccccc2C(=O)N1CCCC[n+]1ccc(CCCc2cc[n+](CCCCN3C(=O)c4ccccc4C3=O)cc2)cc1 | 630 | – |
| C[N+](C)(CCCCC[N+](C)(C)CCCN1C(=O)c2ccccc2C1=O)CCCN1C(=O)c2ccccc2C1=O.[Br-].[Br-] | 1390 | 1040 |
| C[N+](C)(CCCCCCC[N+](C)(C)CCCN1C(=O)c2ccccc2C1=O)CCCN1C(=O)c2ccccc2C1=O.[Br-].[Br-] | 370 | 984 |
| C[N+](C)(CCCCCCCC[N+](C)(C)CCCN1C(=O)c2ccccc2C1=O)CCCN1C(=O)c2ccccc2C1=O.[Br-].[Br-] | 570 | 2110 |
| O=C1c2ccccc2C(=O)N1C[n+]1ccc(CCCc2cc[n+](CN3C(=O)c4ccccc4C3=O)cc2)cc1 | 50800 | – |
| O=C1c2ccccc2C(=O)N1CO/N=C/c1cc[n+](CCC[n+]2ccc(/C=N/OCN3C(=O)c4ccccc4C3=O)cc2)cc1 | 510 | – |
| O=C1c2ccccc2C(=O)N1CCCO/N=C/c1cc[n+](CCC[n+]2ccc(/C=N/OCCCN3C(=O)c4ccccc4C3=O)cc2)cc1 | 520 | – |
| O=C1c2ccccc2C(=O)N1CCCO/N=C/c1cc[n+](CCCCCC[n+]2ccc(/C=N/OCCCN3C(=O)c4ccccc4C3=O)cc2)cc1 | 450 | – |
| O=C1c2ccccc2C(=O)N1CCCO/N=C/c1cc[n+](CCCC[n+]2ccc(/C=N/OCCCN3C(=O)c4ccccc4C3=O)cc2)cc1 | 350 | – |
| C[N+](C)(CCCN1C(=O)c2ccccc2C1=O)CCCN1C(=O)c2ccccc2C1=O | 8820 | – |
| O=C1c2ccccc2C(=O)N1CO/N=C/c1cc[n+](CCCC[n+]2ccc(/C=N/OCN3C(=O)c4ccccc4C3=O)cc2)cc1 | 1900 | – |
| O=C1c2ccccc2C(=O)N1CO/N=C/c1cc[n+](CCCCCC[n+]2ccc(/C=N/OCN3C(=O)c4ccccc4C3=O)cc2)cc1 | 1400 | – |
| O=C1c2ccccc2C(=O)N1CCC[n+]1ccc(CCc2cc[n+](CCCN3C(=O)c4ccccc4C3=O)cc2)cc1 | 2340 | – |
| C[N+](C)(CCCCCC[N+](C)(C)CCCN1C(=O)c2ccccc2C1=O)CCCN1C(=O)c2ccccc2C1=O.[Br-].[Br-] | 1440 | 1080 |
| C[N+](C)(CCCCCCCCCC[N+](C)(C)CCCN1C(=O)c2ccccc2C1=O)CCCN1C(=O)c2ccccc2C1=O.[Br-].[Br-] | 530 | 1160 |
| O=C1c2ccccc2C(=O)N1CC[n+]1ccc(CCCc2cc[n+](CCN3C(=O)c4ccccc4C3=O)cc2)cc1 | 3490 | – |
| O=C1c2ccccc2C(=O)N1CCCC[n+]1ccc(CCc2cc[n+](CCCCN3C(=O)c4ccccc4C3=O)cc2)cc1 | 470 | – |
| C[N+](C)(CCCN1C(=O)c2ccccc2C1=O)CCC[N+](C)(C)CCCN1C(=O)c2ccccc2C1=O.[Br-].[Br-] | 3800 | 870 |
| O=C1c2ccccc2C(=O)N1CCCO/N=C/c1cc[n+](CCCCC[n+]2ccc(/C=N/OCCCN3C(=O)c4ccccc4C3=O)cc2)cc1 | 510 | – |
| O=C1c2ccccc2C(=O)N1CCC[n+]1ccc(CCCc2cc[n+](CCCN3C(=O)c4ccccc4C3=O)cc2)cc1 | 4870 | – |
| O=C1c2ccccc2C(=O)N1CCCC[n+]1ccc(-c2cc[n+](CCCCN3C(=O)c4ccccc4C3=O)cc2)cc1 | 4650 | – |
